Experimental findings from ChEMBL document CHEMBL1156779, “Biotin derivatives carrying two chelating DOTA units. Synthesis, in vitro evaluation of biotinidases resistance, avidin binding, and radiolabeling tests” (J Med Chem, 2010) are described below.

Data set [1] in a line: Displacement of HABA from avidin. In outline: (§1)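 HABA competition in cuvettes. HABA/avidin complex formed at final avidin 7.6 μM and […], then competitors added at various concentrations. Absorbance read at 500 nm. Triplicate runs. % inhibition computed from absorbance with competitor against absorbance without competitor, each corrected for the blank without HABA/Av complex.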

A short description of data set [2]: Displacement of HABA from avidin at 31 uM. The essentials:
as §1

The nature of data set [3]: Binding affinity to avidin by thermal stability study. The essentials:
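Far-UV CD of avidin/ligand complexes. Thermal unfolding followed by the fall in dichroic signal at 225 nm over 25-95 °C. Settings: bandwidth 1 nm, response 0.5 s, data pitch 1 °C, slope 10 °C/min. Full spectrum (195-260 nm) recorded every 5 °C increment, each spectrum an average of three. Inflection point of the melting curve taken as the read-out.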

A further data set concerns Serum. In words: Stability in normal mouse serum after 2 hrs. Type of data set: ADME, cell-free. The essentials:
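Freshly collected normal mouse serum (50 μL) used as biotinidase source, mixed with sample and brought to 500 μL in 100 mM sodium acetate pH 5.5. Incubated at 37 °C for up to 2 h. Aliquots taken before and after incubation, diluted 10-fold in 0.08% TFA, then analysed by C18 RP-HPLC-ESI-MS (2-60% B over 20 min, 0.2 mL/min) for release of free biotin and recovery of parent.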

Where only a bound is given, the exact number is not on record here.

As to `O=C(O)CN1CCN(CC(=O)O)CCN(CC(=O)NCCCN(CCCNC(=O)CN2CCN(CC(=O)O)CCN(CC(=O)O)CCN(CC(=O)O)CC2)CC(=O)NCCCCCCNCCCCC[C@@H]2SC[C@@H]3NC(=O)N[C@@H]32)CCN(CC(=O)O)CC1`, the Activity entry in data set [1] is “Dose-dependent effect”. In addition, in data set [2], the inhibition came to 66%. This molecule also yielded a Stability in data set [3] of 90 °C.
The molecule `O=C(O)CCCC[C@@H]1SC[C@@H]2NC(=O)N[C@@H]21` registered an inhibition in data set [2] of 100%.
With `O=C(O)CN1CCN(CC(=O)O)CCN(CC(=O)NCCCN(CCCNC(=O)CN2CCN(CC(=O)O)CCN(CC(=O)O)CCN(CC(=O)O)CC2)CC(=O)NCCCCC(NC(=O)CCCC[C@@H]2SC[C@@H]3NC(=O)N[C@@H]32)C(=O)O)CCN(CC(=O)O)CC1` (stereo partly drawn), the Activity result in data set [1] is “Dose-dependent effect”. This molecule also gave an inhibition in data set [2] of 95%. This molecule showed a Stability in data set [3] of over 95 °C.
For `O=C(O)CN1CCN(CC(=O)O)CCN(CC(=O)NCCCN(CCCNC(=O)CN2CCN(CC(=O)O)CCN(CC(=O)O)CCN(CC(=O)O)CC2)CC(=O)Nc2ccc(C(=O)NCCCCC(NC(=O)CCCC[C@@H]3SC[C@@H]4NC(=O)N[C@@H]43)C(=O)O)cc2)CCN(CC(=O)O)CC1` (stereo partly drawn), in data set [1], the Activity result was “Dose-dependent effect”. The inhibition in data set [2] amounted to 97%. In addition, the Stability in data set [3] was over 95 °C; in the data set with Serum it was “Stable”.
For `O=C(O)CN1CCN(CC(=O)O)CCN(CC(=O)NCCCCCCN(CCCCCCNC(=O)CN2CCN(CC(=O)O)CCN(CC(=O)O)CCN(CC(=O)O)CC2)CC(=O)NCCCCCCNCCCCC[C@@H]2SC[C@@H]3NC(=O)N[C@@H]32)CCN(CC(=O)O)CC1`, the Activity entry in data set [1] is “Dose-dependent effect”. In data set [2], this molecule returned an inhibition of 64%.

As a reminder, the inhibition is the change of the read-out against control, counted positive when it falls. A high value points to a response far below the control.
